The values below come from article PMC8901509 (Clinical Drug Investigation, 2021).

In series [1] the test system is glycine transporter-1 (GlyT1). Conditions: rat; dose-dependent; cited from earlier work.
The conditions of series [2]: multiple oral doses of itraconazole; cited from earlier work.
Series [3] in a line: Study 2: metabolite radioprofiling in plasma, urine and feces. It is filed as in vivo, human. An outline of the steps: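 Single oral 25 mg [14C]-labelled solution to healthy males. Plasma (to 168 h), urine and daily feces profiled by HPLC radiochromatography with fractionation and solid scintillation counting. Identification by LC/MS with accurate mass, positive and negative ion CID MS/MS; tentative unless matched to an authentic standard. Peaks < 20 cpm height below quantitation limit.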

For series [4] the following is noted: cited from earlier work.
For series [5] the following is noted: anticipated therapeutic dose range of 5–25 mg; cited from earlier work.
The format of series [6] is in vivo. Conditions: human, plasma, po, 25 mg, t½, oral 25 mg solution, gMean (gCV%). An outline of the steps: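 Healthy males, overnight fast (≥ 10 h), sitting; single oral 25 mg dose of [14C]-labelled/unlabelled mixture as 12.5 mL solution (2 mg/mL) with 240 mL water, planned 3.7 MBq; no food ≥ 4 h. Venous blood 5–8 mL per time point; plasma frozen ~−20 °C within 60 min. Cmax, AUC0–tz, AUC0–∞, tmax, t1/2 for parent, three metabolites and total radioactivity.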

For series [7] the following is noted: cited from earlier work. This is another data set of the same source.
The nature of series [8]: Study 2: safety and tolerability. It is filed as in vivo, human. An outline of the steps:
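Healthy males, sitting, given a single oral 25 mg dose of [14C]-labelled plus unlabelled drug as a solution after an overnight fast. Safety from physical examination (AEs), safety laboratory parameters, 12-lead ECG and vital signs (pulse rate, blood pressure). Investigators graded severity and drug relatedness.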

The format of series [9] is in vivo, human. Conditions: gMean dose-normalized maximum plasma concentration. Summed up: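 Healthy males, overnight fast (≥ 10 h); single oral 25 mg film-coated tablet with water, fasted ≥ 4.5 h; at 4 h, 15-min IV infusion of 30 µg (3 µg [14C]-labelled, 0.011 MBq, plus 27 µg unlabelled). Plasma sampled −2 to 168 h (unlabelled) or 3–168 h (labelled), stored ~−20 °C. Unlabelled drug by validated LC/MS, labelled by AMS. Dose-normalized gMean ratio via mixed-effects ANOVA, two-sided 90% CI.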

A short description of series [10]: Study 1: safety and tolerability. The class given is in vivo, human. Summed up:
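Healthy males given a single oral 25 mg tablet followed 4 h later by a 15-min IV [14C]-microtracer infusion. Medical surveillance for 24 h post-dose. AEs recorded continuously from screening to end-of-trial visit (Days 12–15). Assessment by physical examination, safety laboratory parameters, 12-lead ECG and vital signs (pulse rate, blood pressure).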

Series [11] relates to glycine transporter-1 (GlyT1). Conditions: human; dose-dependent; cited from earlier work.

Like-named read-outs stand apart in the source and are kept apart here.

As usually defined, the half-life is how long it takes for the measured level to halve. Take `C[C@@H](Oc1ccc(S(C)(=O)=O)cc1C(=O)N1C[C@@H]2C[C@]2(c2cc(C(F)(F)F)on2)C1)C(F)(F)F` [BI 425809]: the “levels of glycine in cerebral spinal fluid (CSF)” value in series [1] was “increased”. Moreover, in [2], the “gMean ratio of Cmax with co-administration of itraconazole” value is 116.1%. The “% of Dose Administrated; % of the radioactive dose” value in series [3] (Average, feces radioprofiling) is recorded as < 1%. Besides, in series [3] (Average, plasma radioprofiling), the “Plasma (%AUC0-168h), % [14C]; % of total plasma radioactivity” value is recorded as 41.0%. Moreover, the “% of total radioactivity in feces” value in series [3] (feces radioprofiling) is < 1%. Also, in series [4], the “Biopharmaceutics Classification System class” value is recorded as “Class II” and the permeability entry is “high”. The tolerability result in series [5] is given as “generally well tolerated”. In addition, in [6], the half-life is ~50 h. In series [7] (25 mg tablet vs 25 mg solution), the “adjusted gMean ratio for AUC0–tz, tablet fasted vs. oral solution fasted” value is 80.5% and the “adjusted gMean ratio for Cmax, tablet fasted vs. oral solution fasted” value was 50.0%. Also, in series [7] (25 mg tablet), the “adjusted gMean ratio AUC0–tz, high-fat/high-calorie meal versus 10-h fasted” value was 125.9% and the “adjusted gMean ratio Cmax, high-fat/high-calorie meal versus 10-h fasted” value was 142.1%. Besides, in [8] (6 subjects), the “Total with on-treatment adverse events, %” value is reported as 83.3%. Also, in series [8] (study 2), the “AEs considered severe or drug related by the investigators” value was “none” and the “SAEs, AEs leading to discontinuation, AEs of special interest” value was “No SAEs”. Besides, in [8] (study 2, single 25 mg dose), the tolerability result is “generally well tolerated”. Further, the “Cmax,norm lower after oral administration versus IV dose” value in series [9] is listed as “approximately 80%”. Also, the “participants reporting at least one treatment-emergent AE” value in series [10] (of six participants) is listed as 50.0%. In [10] (study 1), the “intensity of treatment-emergent AEs” value is recorded as “mild intensity” and the “serious AEs, AEs leading to discontinuation, AEs of special interest” value is “no serious AEs reported”. Further, in [10] (study 1, oral 25 mg), the tolerability result is listed as “generally well tolerated”. In addition, in [11], the “levels of glycine in cerebral spinal fluid (CSF)” value was “increased”.
